The record followed here is ChEMBL document CHEMBL1138940, “Design and synthesis of orally efficacious benzimidazoles as melanin-concentrating hormone receptor 1 antagonists” (Bioorg Med Chem Lett, 2006).

Bounds are passed on as bounds.

For data set [1], the target named is Melanin-concentrating hormone receptor 2 (Homo sapiens) (UniProt Q969V1). The data set can be described thus: Binding affinity to human MCHR2 assessed as inhibition of MCH-mediated calcium ion influx by FLIPR assay. The format is functional.
The target of data set [2] is Melanin-concentrating hormone receptor 1 (Mus musculus) (UniProt Q8JZL2). The data set can be described thus: Inhibition of MCH-ADO binding to mouse brain at 30 mg/kg, po after 6 hrs. The format is functional, organism-based. More on the design: dose 30 mg/kg. In a few lines:
(§1)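 Mouse ex vivo receptor binding after a single 30 mg/kg oral dose: MCH-ADO binding was measured at 6 h and 24 h post-dose and expressed as percent inhibition relative to vehicle controls, mean ± SEM, n = 3.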

For data set [3] the target is unchanged. The data set can be described thus: Inhibition of MCH-ADO binding to mouse brain at 30 mg/kg, po after 24 hrs. The format is functional, organism-based. Details: dose 30 mg/kg. Summed up: as §1
Data set [4] addresses T1, Melanin-concentrating hormone receptor 1 (Homo sapiens, UniProt Q99705). The data set can be described thus: Binding affinity to human MCHR1 by radioligand binding assay.
The next data set relates to Rattus norvegicus. Put plainly: AUC(0-6h) in rat at 10 mg/kg, po. Particulars: in vivo.
Data set [5] deals with Mus musculus. Put plainly: Inhibition of cumulative food intake in DIO mouse at 30 mg/kg, po after 24 hrs. Format: functional. Summed up:
(§2)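 Diet-induced obese mice were fasted 24 h, then given 30 mg/kg orally 1 h before dark onset. Food was returned at dark onset, and cumulative intake was measured at 2, 6 and 24 h. Results are expressed as percent inhibition versus vehicle-treated controls.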

Data set [6] relates to Mus musculus. Put plainly: Inhibition of cumulative food intake in DIO mouse at 30 mg/kg, po after 2 hrs. The format is functional. Summed up:
as §2

The subject of data set [7] is Mus musculus. Put plainly: Inhibition of cumulative food intake in DIO mouse at 30 mg/kg, po after 6 hrs. Format: functional. In a few lines: as §2
For data set [8], the target named is T1, Melanin-concentrating hormone receptor 1. Put plainly: Binding affinity to human MCHR1 assessed as inhibition of MCH-mediated calcium ion influx by FLIPR assay. Format: functional. Summed up: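 Functional antagonism at human MCH-R1: cells expressing hMCH-R1 were read by FLIPR for block of MCH-mediated Ca2+ influx, and the value was reported as Kb.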

Sequence of Melanin-concentrating hormone receptor 1 (Mus musculus) (Q8JZL2 whole entry): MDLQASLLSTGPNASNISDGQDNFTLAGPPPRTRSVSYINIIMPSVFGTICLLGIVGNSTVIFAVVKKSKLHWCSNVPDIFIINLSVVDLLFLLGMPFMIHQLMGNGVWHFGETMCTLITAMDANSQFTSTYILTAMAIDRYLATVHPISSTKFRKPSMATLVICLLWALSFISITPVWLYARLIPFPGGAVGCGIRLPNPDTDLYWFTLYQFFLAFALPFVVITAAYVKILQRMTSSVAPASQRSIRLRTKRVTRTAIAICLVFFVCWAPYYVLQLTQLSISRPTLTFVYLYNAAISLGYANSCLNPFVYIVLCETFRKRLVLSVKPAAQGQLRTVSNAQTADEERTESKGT
T1 sequence (Q99705 whole entry): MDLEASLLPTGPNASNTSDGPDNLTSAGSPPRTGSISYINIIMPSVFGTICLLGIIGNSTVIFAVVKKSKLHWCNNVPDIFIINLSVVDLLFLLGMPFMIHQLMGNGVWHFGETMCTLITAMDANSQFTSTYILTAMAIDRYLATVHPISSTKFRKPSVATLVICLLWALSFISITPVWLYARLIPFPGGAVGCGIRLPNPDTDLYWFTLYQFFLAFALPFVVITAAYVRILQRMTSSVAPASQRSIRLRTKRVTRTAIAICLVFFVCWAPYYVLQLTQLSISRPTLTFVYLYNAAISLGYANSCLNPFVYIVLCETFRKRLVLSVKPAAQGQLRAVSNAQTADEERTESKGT
Sequence of Melanin-concentrating hormone receptor 2 (Homo sapiens) (Q969V1 whole entry): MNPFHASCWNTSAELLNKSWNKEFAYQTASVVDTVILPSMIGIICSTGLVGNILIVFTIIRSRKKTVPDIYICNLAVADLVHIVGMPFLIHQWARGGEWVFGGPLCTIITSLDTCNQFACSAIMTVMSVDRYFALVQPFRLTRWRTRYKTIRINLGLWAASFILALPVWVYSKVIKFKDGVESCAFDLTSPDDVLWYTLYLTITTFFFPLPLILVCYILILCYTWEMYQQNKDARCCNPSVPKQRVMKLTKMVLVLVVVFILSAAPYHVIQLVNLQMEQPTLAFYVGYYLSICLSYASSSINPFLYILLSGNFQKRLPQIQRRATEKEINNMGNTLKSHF

`N#Cc1cccc(-c2ccc(C3(c4nc5cc(C(F)(F)F)c(F)cc5[nH]4)CC34CCNCC4)cc2)c1` (configuration not stated): the Activity in [1] is above 3 µM.
The term inhibition denotes the relative decrease from the control value, in per cent. A lower inhibition goes with a response near the control. Consider `N#Cc1ccc(F)c(-c2ccc(C(=C3CCN(CC4CC4)CC3)c3nc4cc(F)c(C(F)(F)F)cc4[nH]3)cc2)c1`, for which the inhibition in [2] stood at 92%; in data set [3] it was 80%. Moreover, the Activity in data set [1] was above 3 µM.
As usually defined, the Ki is a measure of affinity in units of concentration, obtained from inhibition or displacement. A low value points to higher affinity. As for `CN(C)S(=O)(=O)N1CCC(=C(c2ccc(-c3cccc(C#N)c3)cc2)c2nc3cc(F)c(C(F)(F)F)cc3[nH]2)CC1`, the Ki in [4] is 64 nM. The Activity in data set [1] was above 3 µM.
`NC(=O)c1cccc(-c2ccc(C(=C3CCN(CC4CC4)CC3)c3nc4cc(C(F)(F)F)c(F)cc4[nH]3)cc2)c1` had a Ki in data set [4] of 77 nM.
Compound `CC(C)S(=O)(=O)N1CCC2(CC1)CC2(c1ccc(-c2cccc(C#N)c2)cc1)c1nc2cc(F)c(C(F)(F)F)cc2[nH]1` (configuration not stated) returned a Ki in data set [4] of 67 nM. The Activity in data set [1] is above 3 µM.
Regarding `N#Cc1cccc(-c2ccc(C(=C3CCN(C(=O)c4cccs4)CC3)c3nc4cc(C(F)(F)F)c(F)cc4[nH]3)cc2)c1`, in [1], the Activity was above 3 µM.
`Cn1cccc1C(=O)N1CCC(=C(c2ccc(-c3cccc(C#N)c3)cc2)c2nc3cc(C(F)(F)F)c(F)cc3[nH]2)CC1` registered a Ki in [4] of 10.1 nM.
In the case of `CS(=O)(=O)N1CCC(=C(c2ccc(-c3cccc(C#N)c3)cc2)c2nc3cc(F)c(C(F)(F)F)cc3[nH]2)CC1`, the inhibition constant (Ki) in data set [4] is 71.4 nM. Moreover, the Activity in data set [1] is above 3 µM.
The corresponding values for `Oc1ccc(-c2ccc(C(=C3CCN(CC4CC4)CC3)c3nc4cc(F)c(C(F)(F)F)cc4[nH]3)cc2)cn1` are 174 nM and above 3 µM.
For `CS(=O)(=O)c1cccc(-c2ccc(C(=C3CCN(CC4CC4)CC3)c3nc4cc(F)c(C(F)(F)F)cc4[nH]3)cc2)c1`, the Activity in [1] is above 3 µM.
In [4], `N#Cc1cccc(-c2ccc(C3(c4nc5cc(F)c(C(F)(F)F)cc5[nH]4)CC34CCN(CC(=O)O)CC4)cc2)c1` (configuration not stated) came in with a Ki of 41 nM. Moreover, the Activity in data set [1] is above 3 µM.
By AUC is commonly meant the area under the concentration-time curve, a measure of exposure. Take `CN(C)C(=O)N1CCC(=C(c2ccc(-c3cccc(C#N)c3)cc2)c2nc3cc(F)c(C(F)(F)F)cc3[nH]2)CC1`: the inhibition in [2] was 50%. In data set [4], this compound registered a Ki of 37 nM. The same compound yielded an AUC in the data set on Rattus norvegicus of 1290 ng·h/mL. The Activity in data set [1] was above 3 µM.
In the case of `CC(C)S(=O)(=O)N1CCC(=C(c2ccc(-c3cccc(C#N)c3)cc2)c2nc3cc(F)c(C(F)(F)F)cc3[nH]2)CC1`, in [1], the Activity is above 3 µM.
The compound `N#Cc1cccc(-c2ccc(C(=C3CCN(CC4CC4)CC3)c3nc4cc(F)c(F)cc4[nH]3)cc2)c1` registered a Ki in [4] of 52 nM. Further, in [1], the Activity is above 3 µM.
The corresponding values for `N#Cc1cccc(-c2ccc(C(=C3CCNCC3)c3nc4cc(C(F)(F)F)c(F)cc4[nH]3)cc2)c1` are 3.6 nM and above 3 µM.
In [4], `CCN(CC)CCN1CCC2(CC1)CC2(c1ccc(-c2cccc(C#N)c2)cc1)c1nc2cc(F)c(C(F)(F)F)cc2[nH]1` (configuration not stated) displayed a Ki of 15 nM. For the same compound, the Activity in data set [1] is above 3 µM.
Consider `N#Cc1cccc(-c2ccc(C(=C3CCN(CCO)CC3)c3nc4cc(C(F)(F)F)c(F)cc4[nH]3)cc2)c1`, for which, in [4], the Ki is 7.2 nM.
Take `N#Cc1cccc(-c2ccc(C(=C3CCN(CCO)CC3)c3nc4cc(F)c(C(F)(F)F)cc4[nH]3)cc2)c1`: in data set [1], the Activity is above 3 µM.
Compound `N#Cc1cccc(-c2ccc(C(=C3CCN(C(=O)C4CC4)CC3)c3nc4cc(C(F)(F)F)c(F)cc4[nH]3)cc2)c1` came in with a Ki in data set [4] of 31 nM. In [1], the Activity was above 3 µM.
The compound `N#Cc1cccc(-c2ccc(C3(c4nc5cc(C(F)(F)F)c(F)cc5[nH]4)CC34CCN(CC3CC3)CC4)cc2)c1` (configuration not stated) returned an inhibition in [2] of 74%. Moreover, in data set [1], the Activity is above 3 µM.
On to `N#Cc1ccccc1-c1ccc(C(=C2CCN(CC3CC3)CC2)c2nc3cc(C(F)(F)F)c(F)cc3[nH]2)cc1`, for which the Ki in data set [4] was determined as 464 nM. For the same compound, the Activity in [1] is above 3 µM.
The corresponding values for `N#CCc1cccc(-c2ccc(C(=C3CCN(CC4CC4)CC3)c3nc4cc(C(F)(F)F)c(F)cc4[nH]3)cc2)c1` are 26 nM and above 3 µM.
As to `N#Cc1cccc(-c2ccc(C3(c4nc5cc(C(F)(F)F)c(F)cc5[nH]4)CC34CCN(C(=O)N3CCCC3)CC4)cc2)c1` (configuration not stated), the Activity in data set [1] was above 3 µM.
As usually defined, the inhibition in vivo is the percentage by which the read-out fell short of the control. A low value points to a weak effect. With `N#Cc1cccc(-c2ccc(C(=C3CCN(CC4CC4)CC3)c3nc4cc(C(F)(F)F)c(F)cc4[nH]3)cc2)c1`, the inhibition in [2] turned out to be 96%; in data set [3] it was 84%. In addition, the inhibition in vivo at 30 mg/kg stood at 18.6% with Mus musculus [5], 31% with Mus musculus [6] and 32.6% in the data set on Mus musculus [7]. In addition, the Activity in data set [1] is above 3 µM.
`CC(=O)N1CCC(=C(c2ccc(-c3cccc(C#N)c3)cc2)c2nc3cc(F)c(C(F)(F)F)cc3[nH]2)CC1` showed an inhibition in data set [2] of 48%. Moreover, the inhibition constant (Ki) in data set [4] worked out at 31 nM. In the data set with Rattus norvegicus, this compound yielded an AUC of 5250 ng·h/mL. Besides, the Activity in data set [1] is above 3 µM.
For the compound `Cn1cccc1C(=O)N1CCC(=C(c2ccc(-c3cccc(C#N)c3)cc2)c2nc3cc(F)c(C(F)(F)F)cc3[nH]2)CC1`, the Activity in data set [1] was above 3 µM.
`CCN(CC)C(=O)N1CCC(=C(c2ccc(-c3cccc(C#N)c3)cc2)c2nc3cc(F)c(C(F)(F)F)cc3[nH]2)CC1` came in with an inhibition constant Ki in data set [4] of 22 nM. In addition, the Activity in data set [1] is above 3 µM.
Regarding `N#Cc1cccc(-c2ccc(C(=C3CCN(CC(N)=O)CC3)c3nc4cc(F)c(C(F)(F)F)cc4[nH]3)cc2)c1`, in [1], the Activity was above 3 µM.
In turn, `N#Cc1cncc(-c2ccc(C(=C3CCN(CC4CC4)CC3)c3nc4cc(C(F)(F)F)c(F)cc4[nH]3)cc2)c1` registered a Ki in data set [4] of 10.3 nM. Besides, in data set [1], the Activity was above 3 µM.
`NC(=O)c1cccc(-c2ccc(C(=C3CCN(CC4CC4)CC3)c3nc4cc(F)c(C(F)(F)F)cc4[nH]3)cc2)c1`: in [1], the Activity was above 3 µM.
In [4], `N#Cc1c[nH]c(=O)c(-c2ccc(C(=C3CCN(CC4CC4)CC3)c3nc4cc(C(F)(F)F)c(F)cc4[nH]3)cc2)c1` displayed a Ki of 99 nM.
Regarding `N#Cc1cccc(-c2ccc(C(=C3CCN(CC4CC4)CC3)c3nc4cc(Cl)c(Cl)cc4[nH]3)cc2)c1`, the inhibition in data set [2] was determined as 68%; in [3], 54%. Moreover, the inhibition in vivo at 30 mg/kg was found to be 26.8% in the data set on Mus musculus [5], 37.4% in the data set on Mus musculus [6] and 41.8% in the data set with Mus musculus [7]. This compound also displayed an inhibition constant (Ki) in data set [4] of 15 nM. The compound further yielded an AUC in the data set on Rattus norvegicus of 6640 ng·h/mL. For the same compound, the Activity in data set [1] was above 3 µM. For the same compound, the Kb in [8] is 70 nM.
For the compound `N#Cc1cccc(-c2ccc(C(=C3CCN(CC4CC4)CC3)c3nc4cc(Cl)cc(Cl)c4[nH]3)cc2)c1`, the Ki in data set [4] was found to be 87 nM. For the same compound, the Activity in [1] was above 3 µM.
`N#Cc1ccc(F)c(-c2ccc(C(=C3CCN(CC4CC4)CC3)c3nc4cc(C(F)(F)F)c(F)cc4[nH]3)cc2)c1` showed a Ki in data set [4] of 3.9 nM. Besides, in the data set with Rattus norvegicus, the AUC is 3000 ng·h/mL.
Take `N#Cc1cccc(-c2ccc(C(=C3CCN(Cc4nccs4)CC3)c3nc4cc(C(F)(F)F)c(F)cc4[nH]3)cc2)c1`: in [4], the affinity, expressed as Ki, was 45 nM. Besides, the Activity in data set [1] is above 3 µM.
`CN(C)C(=O)N1CCC2(CC1)CC2(c1ccc(-c2cccc(C#N)c2)cc1)c1nc2cc(F)c(C(F)(F)F)cc2[nH]1` (configuration not stated) came in with a Ki in [4] of 32 nM. Further, the Activity in [1] is above 3 µM.
For `N#Cc1cccc(-c2ccc(C3(c4nc5cc(C(F)(F)F)c(F)cc5[nH]4)CC34CCN(Cc3ccccc3)CC4)cc2)c1` (configuration not stated), in data set [1], the Activity is above 3 µM.
In turn, `CCN(CC)C(=O)N1CCC2(CC1)CC2(c1ccc(-c2cccc(C#N)c2)cc1)c1nc2cc(F)c(C(F)(F)F)cc2[nH]1` (configuration not stated) displayed a Ki in data set [4] of 221 nM. Further, the Activity in [1] was above 3 µM.
With `N#Cc1cccc(-c2ccc(C(=C3CCN(CC4CC4)CC3)c3nc4cc(C#N)ccc4[nH]3)cc2)c1`, in [1], the Activity is above 3 µM.
As to `N#Cc1cnc(O)c(-c2ccc(C(=C3CCN(CC4CC4)CC3)c3nc4cc(F)c(C(F)(F)F)cc4[nH]3)cc2)c1`, the Activity in [1] is above 3 µM.
In data set [4], `N#Cc1cccc(-c2ccc(C(=C3CCN(CC(N)=O)CC3)c3nc4cc(C(F)(F)F)c(F)cc4[nH]3)cc2)c1` yielded a Ki of 15.5 nM.
As for `Fc1cc2[nH]c(C(=C3CCN(CC4CC4)CC3)c3ccc(-c4cncnc4)cc3)nc2cc1C(F)(F)F`, the Activity in data set [1] is above 3 µM.
